Experimental data from ChEMBL document CHEMBL3596133, “Discovery and structural analyses of S-adenosyl-L-homocysteine hydrolase inhibitors based on non-adenosine analogs” (Bioorg Med Chem, 2015).
Active and inactive are the calls of the source. The rule behind the calls is not given here.

Tests used:
Adenosylhomocysteinase [1] = target: Adenosylhomocysteinase (Homo sapiens, UniProt P23526); experiment: Inhibition of recombinant human S-adenosyl-L-homocysteine hydrolase assessed as hydrolysis of AdoHcy after 8 mins by HPLC analysis
Summary of the method: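 Human recombinant enzyme (50 ng) added after test compound to 10 μM AdoHcy plus adenosine deaminase (4 units) in 50 mM phosphate buffer pH 7.2 with 1 mM EDTA. Incubated at 37 °C for 8 min, then stopped with 1 mol/L perchloric acid and centrifuged at 4 °C. Read-out is AdoHcy hydrolysis activity. IC50 given as mean ± standard error of triplicate determinations.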

Adenosylhomocysteinase [2] = target: T1, Adenosylhomocysteinase (Rattus norvegicus, UniProt P10760); experiment: Reversible inhibition of rat liver S-adenosyl-L-homocysteine hydrolase; format: tissue-based
T1 sequence (P10760 whole entry): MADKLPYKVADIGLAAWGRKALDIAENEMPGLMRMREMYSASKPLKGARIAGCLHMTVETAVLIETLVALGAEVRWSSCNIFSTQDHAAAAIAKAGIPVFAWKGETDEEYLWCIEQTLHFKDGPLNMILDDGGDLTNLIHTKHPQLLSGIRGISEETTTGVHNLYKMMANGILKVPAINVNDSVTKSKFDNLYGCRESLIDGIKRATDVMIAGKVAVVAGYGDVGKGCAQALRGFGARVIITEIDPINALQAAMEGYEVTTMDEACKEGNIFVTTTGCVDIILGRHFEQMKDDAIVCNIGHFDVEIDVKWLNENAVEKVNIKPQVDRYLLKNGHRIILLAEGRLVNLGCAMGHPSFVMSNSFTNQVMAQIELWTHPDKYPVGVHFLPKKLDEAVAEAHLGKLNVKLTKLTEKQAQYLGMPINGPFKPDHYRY

Row | IC50 (Adenosylhomocysteinase [1]) [nM] | SMILES | other results
1 | 49 | CC(C)N(CCNC(=O)CN(CC(=O)N(C)C1Cc2ccccc2C1)c1cc(Cl)ccc1Oc1ccc(Cl)cc1)C(=O)OC(C)(C)C | 
2 | > 100000 | CN(C(=O)CN(CC(=O)NCCN1CCCC1)c1cc(Cl)ccc1Oc1ccc(Cl)cc1)C1CCNCC1 | 
3 | 640 | CCN(C(=O)CN(CC(=O)NCCN1CCCC1)c1cc(Cl)ccc1Oc1ccc(Cl)cc1)C1Cc2ccccc2C1 | 
4 | 60 | CCN(CCNC(=O)CN(CC(=O)N(C)C1Cc2ccccc2C1)c1cc(Cl)ccc1Oc1ccc(Cl)cc1)C(=O)OC(C)(C)C | 
5 | 1200 | CN(C(=O)CN(CC(=O)NC1CCCN(C(=O)OC(C)(C)C)C1)c1cc(Cl)ccc1Oc1ccc(Cl)cc1)C1Cc2ccccc2C1 (stereo unspecified) | 
6 |  | CN(C(=O)CN(CC(=O)NC1CCCNC1)c1cc(Cl)ccc1Oc1ccc(Cl)cc1)C1Cc2ccccc2C1 (stereo unspecified) | inhibition (Adenosylhomocysteinase [1]): Active
7 | 110 | CN(C(=O)CN(CC(=O)NC[C@@H]1CCCN1C(=O)OC(C)(C)C)c1cc(Cl)ccc1Oc1ccc(Cl)cc1)C1Cc2ccccc2C1 | 
8 | > 100000 | CN(CCN1CCCC1)C(=O)CN(CC(=O)N(C)C1Cc2ccccc2C1)c1cc(Cl)ccc1Oc1ccc(Cl)cc1 | 
9 |  | CN(C(=O)CN(CC(=O)NC1CCNC1)c1cc(Cl)ccc1Oc1ccc(Cl)cc1)C1Cc2ccccc2C1 (stereo unspecified) | inhibition (Adenosylhomocysteinase [1]): Active
10 | 8.5 | CCNCCNC(=O)CN(CC(=O)N(C)N1Cc2ccccc2C1)c1cc(Cl)ccc1Oc1ccc(Cl)cc1 | 
11 | 150 | CN(C(=O)CN(CC(=O)NCC1CCCCN1C(=O)OC(C)(C)C)c1cc(Cl)ccc1Oc1ccc(Cl)cc1)C1Cc2ccccc2C1 (stereo unspecified) | 
12 | 1500 | CN(C(=O)CN(CC(=O)NC1CCN(C(=O)OC(C)(C)C)C1)c1cc(Cl)ccc1Oc1ccc(Cl)cc1)C1Cc2ccccc2C1 (stereo unspecified) | 
13 | 2300 | O=C(CN(CC(=O)N1CCCc2ccccc21)c1cc(Cl)ccc1Oc1ccc(Cl)cc1)NCCN1CCCC1 | 
14 | 70 | CN(CCNC(=O)CN(CC(=O)N(C)C1Cc2ccccc2C1)c1cc(Cl)ccc1Oc1ccc(Cl)cc1)C(=O)OC(C)(C)C | 
15 |  | Nc1ncnc2c1ncn2CC(O)CO (stereo unspecified) | Ki (Adenosylhomocysteinase [2]): 1000 nM
16 | 600 | CN(C(=O)CN(CC(=O)NC[C@H]1CCCN1C(=O)OC(C)(C)C)c1cc(Cl)ccc1Oc1ccc(Cl)cc1)C1Cc2ccccc2C1 | 
